Results: ChEMBL document CHEMBL1124121, “Occurrence and pharmacological significance of metabolic ortho-hydroxylation of 5- and 8-hydroxy-2-(di-n-propylamino)tetralin” (1988)
Activity calls are given as the source filed them. The calls are words filed in the database; no cut-off is given here.

Assays:
Rattus norvegicus [1] = organism: Rattus norvegicus; test: Effect on dopamine accumulation in striatum of rat; Inactive; format: functional, organism-based
Rattus norvegicus [2] = organism: Rattus norvegicus; test: Effect on 5-HTP accumulation in striatum of rat.; format: functional
Rattus norvegicus [3] = organism: Rattus norvegicus; test: Effect on dopamine accumulation in limbic system of rat; Inactive; format: functional, organism-based
Rattus norvegicus [4] = organism: Rattus norvegicus; test: Effect on 5-HTP accumulation in hemispheres of rat.; format: functional
Rattus norvegicus [5] = organism: Rattus norvegicus; test: Effect on 5-HTP accumulation in limbic system of rat.; format: functional
Rattus norvegicus [6] = organism: Rattus norvegicus; test: Effect on dopamine accumulation in hemispheres of rat; Inactive; format: functional, organism-based
Rattus norvegicus [7] = test: post-synaptic effect was assayed by the increase in locomotor activity (reserpine pretreatment), at 12.5 umol/kg; format: functional
Outline: (§1)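 Male Sprague-Dawley rats pretreated sc in the neck with reserpine (5 mg/kg), then given the compound sc in the neck (n = 4). Placed singly in motility meters immediately after dosing; locomotor counts accumulated over 0–30 min. Student's t test.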

Rattus norvegicus [8] = organism: Rattus norvegicus; test: Effect on dopamine accumulation in striatum of rat.; format: functional
Rattus norvegicus [9] = organism: Rattus norvegicus; test: Effect on dopamine accumulation in limbic system of rat.; format: functional
Rattus norvegicus [10] = organism: Rattus norvegicus; test: Effect on 5-HTP accumulation in limbic system of rat; Inactive; format: functional, organism-based
Rattus norvegicus [11] = organism: Rattus norvegicus; test: Apparent kinetic constant(Km) for the O-Methylation on crude rat liver microsomes.; format: functional, organism-based
Rattus norvegicus [12] = organism: Rattus norvegicus; test: Effect on 5-HTP accumulation in hemispheres of rat; Inactive; format: functional, organism-based
Rattus norvegicus [13] = organism: Rattus norvegicus; test: Apparent kinetic constant(Vmax) for the O-Methylation on crude rat liver microsomes at 1 mg of protein; format: functional
Rattus norvegicus [14] = test: post-synaptic effect was assayed by the increase in locomotor activity (reserpine pretreatment), at 0.25 umol/kg; format: functional; outline: as §1
[15] = Ratio of Km to that Vmax in crude rat liver microsomes was determined; details: Microsome
Rattus norvegicus [16] = organism: Rattus norvegicus; test: Effect on 5-HTP accumulation in striatum of rat; Inactive; format: functional, organism-based
Rattus norvegicus [17] = organism: Rattus norvegicus; test: Effect on dopamine accumulation in hemispheres of rat.; format: functional
Rattus norvegicus [18] = test: post-synaptic effect was assayed by the increase in locomotor activity (reserpine pretreatment), at 3.15 umol/kg; format: functional; outline: as §1
Rattus norvegicus [19] = test: Brain Concentration of 7,8-di-OH-DPAT after 15(umol/kg) sc administration with tropolone pretreatment in rat striatum; format: functional, organism-based
Outline: (§2)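 Male Wistar rats dosed sc in the neck with compound in saline (1 mL/kg), with or without tropolone pretreatment. Killed by decapitation 45 min later; striatum, cerebellum and cortex dissected and frozen at -80 °C. Perchloric acid extracts purified over Sephadex G10 and the formic acid eluate analysed by reversed-phase HPLC with electrochemical detection. Mean ± SEM, n = 4.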

Rattus norvegicus [20] = test: Brain Concentration of 7,8-di-OH-DPAT after 15(umol/kg) sc administration without tropolone pretreatment in rat cortex; format: functional, organism-based; outline: as §2
Rattus norvegicus [21] = test: Brain Concentration at 15(umol/kg, sc) with tropolone pretreatment in rat cerebellum; format: functional, organism-based; outline: as §2
Rattus norvegicus [22] = test: Brain Concentration of 7,8-di-OH-DPAT after 15(umol/kg) sc administration without tropolone pretreatment in rat striatum; format: functional, organism-based; outline: as §2
Rattus norvegicus [23] = test: Brain Concentration at 15(umol/kg, sc) without tropolone pretreatment in rat striatum; format: functional, organism-based; outline: as §2
Rattus norvegicus [24] = test: Brain Concentration of 7,8-di-OH-DPAT after 15(umol/kg) sc administration without tropolone pretreatment in rat cerebellum; format: functional, organism-based; outline: as §2
Rattus norvegicus [25] = test: Brain Concentration at 15(umol/kg, sc) without tropolone pretreatment in rat cortex; format: functional, organism-based; outline: as §2
Rattus norvegicus [26] = test: Brain Concentration of 7,8-di-OH-DPAT after 15(umol/kg) sc administration with tropolone pretreatment in rat cerebellum; format: functional, organism-based; outline: as §2
Rattus norvegicus [27] = test: Brain Concentration at 15(umol/kg, sc) with tropolone pretreatment in rat cortex; format: functional, organism-based; outline: as §2
Rattus norvegicus [28] = test: Brain Concentration at 15(umol/kg, sc) without tropolone pretreatment in rat cerebellum; format: functional, organism-based; outline: as §2
Rattus norvegicus [29] = test: Brain Concentration at 15(umol/kg, sc) with tropolone pretreatment in rat striatum; format: functional, organism-based; outline: as §2
Rattus norvegicus [30] = test: Brain Concentration of 7,8-di-OH-DPAT after 15(umol/kg) sc administration with tropolone pretreatment in rat cortex; format: functional, organism-based; outline: as §2
Rattus norvegicus [31] = test: Brain Concentration at 25 (umol/kg, sc) with tropolone pretreatment in rat cerebellum; format: functional, organism-based; outline: as §2
Rattus norvegicus [32] = test: Brain Concentration of 5,6-di-OH-DPAT after 25 (umol/kg) sc administration with tropolone pretreatment in rat cerebellum; format: functional, organism-based; outline: as §2
Rattus norvegicus [33] = test: Brain Concentration of 5,6-di-OH-DPAT after 25 (umol/kg) sc administration without tropolone pretreatment in rat striatum; format: functional, organism-based; outline: as §2
Rattus norvegicus [34] = test: Brain Concentration at 25 (umol/kg, sc) with tropolone pretreatment in rat striatum; format: functional, organism-based; outline: as §2
Rattus norvegicus [35] = organism: Rattus norvegicus; test: Apparent kinetic constant(Vmax) for the aromatic hydroxylation on crude rat liver microsomes at 1 mg of protein; format: functional
Outline: (§3)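 Crude rat liver microsomes (0.5 mg protein/mL) were incubated with substrate at 37 °C for 3 min in 0.1 M Tris, pH 7.4, with 0.1 mM NADPH and MgCl₂. The reaction was stopped with perchloric acid. Catechol products in the supernatant were measured by HPLC with electrochemical detection. Apparent Km and Vmax came from Lineweaver-Burk plots of 3–4 substrate concentrations, each run in triplicate.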

Rattus norvegicus [36] = test: Brain Concentration at 25 (umol/kg, sc) without tropolone pretreatment in rat cerebellum; format: functional, organism-based; outline: as §2
Rattus norvegicus [37] = test: Brain Concentration of 5,6-di-OH-DPAT after 25 (umol/kg) sc administration with tropolone pretreatment in rat cortex; format: functional, organism-based; outline: as §2
Rattus norvegicus [38] = test: Brain Concentration at 25 (umol/kg, sc) with tropolone pretreatment in rat cortex; format: functional, organism-based; outline: as §2
Rattus norvegicus [39] = organism: Rattus norvegicus; test: Apparent kinetic constant(Km) for the aromatic hydroxylation on crude rat liver microsomes.; format: functional, organism-based; outline: as §3
Rattus norvegicus [40] = test: Brain Concentration of 5,6-di-OH-DPAT after 25 (umol/kg) sc administration without tropolone pretreatment in rat cerebellum; format: functional, organism-based; outline: as §2
Rattus norvegicus [41] = test: Brain Concentration of 5,6-di-OH-DPAT after 25 (umol/kg) sc administration without tropolone pretreatment in rat cortex; format: functional, organism-based; outline: as §2
Rattus norvegicus [42] = test: Brain Concentration of 5,6-di-OH-DPAT after 25 (umol/kg) sc administration with tropolone pretreatment in rat striatum; format: functional, organism-based; outline: as §2
Rattus norvegicus [43] = test: Brain Concentration at 25 (umol/kg, sc) without tropolone pretreatment in rat cortex; format: functional, organism-based; outline: as §2
Rattus norvegicus [44] = test: Brain Concentration at 25 (umol/kg, sc) without tropolone pretreatment in rat striatum; format: functional, organism-based; outline: as §2

| SMILES | ED50 (Rattus norvegicus [2]) [µmol/kg] | ED50 (Rattus norvegicus [4]) [µmol/kg] | ED50 (Rattus norvegicus [5]) [µmol/kg] | ED50 (Rattus norvegicus [6]) | ED50 (Rattus norvegicus [8]) [µmol/kg] | ED50 (Rattus norvegicus [9]) [µmol/kg] | ED50 (Rattus norvegicus [10]) | Km (Rattus norvegicus [11]) [µM] | ED50 (Rattus norvegicus [12]) | Vmax (Rattus norvegicus [13]) [pM/min] | Ratio [15] | ED50 (Rattus norvegicus [16]) | other results |
| --- | --- | --- | --- | --- | --- | --- | --- | --- | --- | --- | --- | --- | --- |
| CCCN(CCC)C1CCc2cccc(OC)c2C1 (configuration not stated) | 0.29 | 0.23 | 0.34 |  |  |  |  |  |  |  |  |  | ED50 (Rattus norvegicus [1]): inactive; ED50 (Rattus norvegicus [3]): inactive |
| CCCN(CCC)C1CCc2ccc(O)c(OC)c2C1 (configuration not stated) | 2.06 | 1.62 | 1.49 | inactive | 0.35 | 0.314 |  |  |  |  |  |  | Motor activity (Rattus norvegicus [7]): <149 |
| CCCN(CCC)C1CCc2c(ccc(O)c2O)C1 (configuration not stated) |  |  |  | inactive | 0.007 | 0.007 | inactive | 80 | inactive | 400 | 5000 | inactive | Motor activity (Rattus norvegicus [14]): <529 |
| CCCN1CCC[C@@H](c2ccc(O)c(O)c2)C1 |  |  |  |  |  |  |  | 77 |  | 37000 |  |  |  |
| CCCN(CCC)C1CCc2c(ccc(O)c2OC)C1 (configuration not stated) |  |  |  | inactive | 0.125 | 0.16 | inactive |  | inactive |  |  | inactive | Motor activity (Rattus norvegicus [7]): <204 |
| CCCN(CCC)C1CCc2ccc(O)c(O)c2C1 (configuration not stated) | 1.39 | 1.05 | 1.53 |  | 0.977 | 0.986 |  | 2400 |  | 280 | 117 |  | ED50 (Rattus norvegicus [17]): 1.75 µmol/kg; Motor activity (Rattus norvegicus [18]): <31 |
| CCCN(CCC)[C@@H]1CCc2ccc(O)cc2C1 |  |  |  | inactive | 0.17 | 0.18 | inactive |  | inactive |  |  | inactive |  |
| CCCN(CCC)C1CCc2cccc(O)c2C1 (configuration not stated) [8-OH-DPAT] | 0.045 | 0.068 | 0.048 | inactive |  |  |  |  |  |  |  |  | ED50 (Rattus norvegicus [1]): inactive; Concentration (Rattus norvegicus [19]): 0.58 nM/g; Concentration (Rattus norvegicus [20]): 0.64 nM/g; ED50 (Rattus norvegicus [3]): inactive; Concentration (Rattus norvegicus [21]): 9 nM/g; Concentration (Rattus norvegicus [22]): 0.65 nM/g; Concentration (Rattus norvegicus [23]): 10.3 nM/g; Concentration (Rattus norvegicus [24]): 0.5 nM/g; Concentration (Rattus norvegicus [25]): 10.7 nM/g; Concentration (Rattus norvegicus [26]): 0.54 nM/g; Concentration (Rattus norvegicus [27]): 13.2 nM/g; Concentration (Rattus norvegicus [28]): 8.1 nM/g; Concentration (Rattus norvegicus [29]): 12.3 nM/g; Concentration (Rattus norvegicus [30]): 0.7 nM/g |
| CCCN(CCC)C1CCc2c(cccc2OC)C1 (configuration not stated) |  |  |  | inactive | 0.018 | 0.013 | inactive |  | inactive |  |  | inactive |  |
| CCCN(CCC)C1CCc2c(O)cccc2C1 (configuration not stated) [5-OH-DPAT] |  |  |  | inactive | 0.009 | 0.011 | inactive |  | inactive |  | 19600 | inactive | Concentration (Rattus norvegicus [31]): 9.4 nM/g; Concentration (Rattus norvegicus [32]): 0.3 nM/g; Concentration (Rattus norvegicus [33]): 0.2 nM/g; Concentration (Rattus norvegicus [34]): 11.9 nM/g; Vmax (Rattus norvegicus [35]): 1180 pM/min; Concentration (Rattus norvegicus [36]): 8.5 nM/g; Concentration (Rattus norvegicus [37]): 0.37 nM/g; Concentration (Rattus norvegicus [38]): 12.7 nM/g; Km (Rattus norvegicus [39]): 60 µM; Concentration (Rattus norvegicus [40]): 0.08 nM/g; Concentration (Rattus norvegicus [41]): 0.08 nM/g; Concentration (Rattus norvegicus [42]): 0.43 nM/g; Concentration (Rattus norvegicus [43]): 12.1 nM/g; Concentration (Rattus norvegicus [44]): 10.8 nM/g |
